The list is not random: actives were taken first. Their share in the collection is about 5.4%.
T cruzi repl: T. cruzi replication inhibition; T. cruzi beta-gal in NIH3T3, luminescence, 90 h; inhibition, % (test concentration not listed); actives 1.4% (n = 300,000); AID 1885;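 active = mean inhibition across valid replicates above about 55%, limit read from the data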;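 note: signal also drops with host cell toxicity which is not excluded here; 0% = plate median of DMSO wells and 100% = zero luminescence signal; higher percent means less beta-gal luminescence so fewer parasites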
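System: mouse NIH/3T3 fibroblasts infected with β-gal-expressing T. cruzi Tulahuen C4 / Input: NIH/3T3 cells, 5,000 per well / Buffer or medium: Low-serum DMEM with 2% FBS / Probe or stimulus: 5000 reporter trypomastigotes per well / Schedule: ≥90 h infection period, 3 h prior cell attachment / Measured by: GalScreen luminescence, 60 min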
CSC inhib: blocks cancer stem cells. inhibition, % at 7.5 µM. AID 2717. cancer stem cell-like cells viability, luminescence. actives 1.1% (n = 300,000); in the data active = inhibition above about 75%; tested in HMLE shEcad cells
SKKanGAS inh: inhibitors of SKKanGAS S. pyogenes growth in kanamycin (SK-promoter or general growth effect). BacTiter-Glo, 6 h. inhibition, % at 7.5 µM. actives 1.3% (n = 300,000). AID 1662;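 active = mean replicate score, as percent of positive control median, at least 50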;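 note: strain carries kanamycin resistance gene driven by streptokinase promoter and grows in 40 µg/ml kanamycin; loss of luminescence reflects streptokinase promoter inhibition or plain growth inhibition; 0% = median of DMSO wells and 100% = positive control at its reference dose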
aSyn 5UTR inh: MLPCN primary screen, SNCA 5' untranslated region. alpha-synuclein 5'UTR reporter, inhibitor activity. actives 0.82% (n = 300,000). inhibition, % (tested at 7.5 µM); in the data active = inhibition above about 60%;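 note: H4 neuroglioblastoma cells stably carrying SNCA 5'UTR luciferase fusion; 0% = DMSO wells and 100% = positive control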
Mdm2 MdmX PPI: inhibitors of human Mdm2/MdmX interaction; O15151+Q00987; SaOS-2 split-luciferase Mdm2/MdmX complementation, luminescence; inhibition, % at 8 µM; actives 3% (n = 330,000); AID 485346;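 active = inhibition of at least 50% at 8 µM in the primary screen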
Target sequence (O15151 whole entry, looked up): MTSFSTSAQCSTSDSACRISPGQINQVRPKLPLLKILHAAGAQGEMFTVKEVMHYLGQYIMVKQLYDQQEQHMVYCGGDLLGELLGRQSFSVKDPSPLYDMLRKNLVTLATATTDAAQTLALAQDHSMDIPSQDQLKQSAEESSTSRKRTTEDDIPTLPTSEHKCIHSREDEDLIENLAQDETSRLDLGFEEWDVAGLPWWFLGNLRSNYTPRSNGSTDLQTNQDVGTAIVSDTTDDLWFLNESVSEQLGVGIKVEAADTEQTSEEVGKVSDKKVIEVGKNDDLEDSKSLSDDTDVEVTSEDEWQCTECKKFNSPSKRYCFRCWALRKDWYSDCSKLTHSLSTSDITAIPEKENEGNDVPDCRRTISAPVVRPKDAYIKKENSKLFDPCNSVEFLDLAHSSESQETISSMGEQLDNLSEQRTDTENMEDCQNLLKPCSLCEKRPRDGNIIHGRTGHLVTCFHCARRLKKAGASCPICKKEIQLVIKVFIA
Target sequence (Q00987 whole entry, looked up): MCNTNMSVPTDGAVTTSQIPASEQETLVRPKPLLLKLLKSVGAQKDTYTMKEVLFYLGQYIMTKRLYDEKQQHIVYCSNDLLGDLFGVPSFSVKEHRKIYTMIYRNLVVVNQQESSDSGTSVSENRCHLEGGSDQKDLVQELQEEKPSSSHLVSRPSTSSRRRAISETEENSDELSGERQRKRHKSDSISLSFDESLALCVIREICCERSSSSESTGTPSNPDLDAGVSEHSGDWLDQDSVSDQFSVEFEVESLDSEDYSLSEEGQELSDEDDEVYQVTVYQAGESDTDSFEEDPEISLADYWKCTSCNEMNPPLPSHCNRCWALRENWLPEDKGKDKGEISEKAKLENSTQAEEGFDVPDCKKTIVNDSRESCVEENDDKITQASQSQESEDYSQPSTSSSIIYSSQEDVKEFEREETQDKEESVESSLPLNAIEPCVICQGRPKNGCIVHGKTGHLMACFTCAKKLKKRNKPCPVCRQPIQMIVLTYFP
Numbers without * were called inactive; ? = inconclusive; · = no result given.

SMILES	T cruzi repl	CSC inhib	SKKanGAS inh	aSyn 5UTR inh	Mdm2 MdmX PPI
COc1cc(C(=O)NNC(=S)NC(=O)c2ccc3c(c2)OCO3)cc(OC)c1OC	-23	57	77*	-8	38
CCN1CCC(O)(C#Cc2ccccc2)CC1	3	0	0	-17	9
COc1cccc(NC(=O)CN(C)C(=O)c2cc(-c3ccc(C)o3)nc3ccccc23)c1	·	·	·	·	-3
O=C(NNC(=O)c1ccc(-c2ccc([N+](=O)[O-])cc2)o1)c1ccncc1	·	·	·	·	-13
CSc1ccc(/C=C/c2ccc3cccc(O)c3n2)cc1	33	61	100*	-52	-40
CC(C)(C)[C@@H]1CCC(=O)N(CC[C@H](Sc2ccccc2)c2ccccc2)CC1	39	104*	79*	18	29
Cc1cc(C)cc(C(=O)NC(=S)Nc2ccc(-c3cc4ccccc4oc3=O)cc2)c1	32	11	25	97*	35
COc1ccc(-c2cc(=O)oc3cc(OCC(=O)NCc4ccccn4)ccc23)cc1	-4	11	-3	6	-6
O=C1C=C(c2ccc(CO)cc2)C[C@@H](c2ccc3c(c2)OCO3)C1	·	13	·	·	-8
COc1ccc(S(=O)(=O)Nc2ccc3c(c2)C(=O)N([C@H](C)CO)C[C@H](C)[C@@H](CN(C)C(=O)NC(C)C)O3)cc1	·	·	·	·	27
O=[N+]([O-])c1ccc(N2CCN(S(=O)(=O)c3ccc(Cl)c(Cl)c3)CC2)cc1NCCN1CCOCC1	56*	-1	0	39	17
CN1CCc2c(sc(NC(=O)c3ccc(S(=O)(=O)N4CCCC4)cc3)c2C(N)=O)C1	11	2	3	-8	5
Cc1ccc(NC(=O)COC(=O)c2cc(=O)c3ccccc3o2)cc1F	·	-6	·	·	11
O=C(COc1cccc(C(F)(F)F)c1)N1CCN(c2ccc(O)cc2)CC1	-6	78*	7	0	-7
Cc1c(/C=N\NC(=O)C2COc3ccc(C(C)(C)C)cc3O2)c2ccccc2n1C (centres undefined)	66*	·	13	-36	10
Cc1onc(-c2ccccc2Cl)c1C(=O)NC(=S)Nc1ccc(C(C)(C)C)cc1	1	45	1	40	30
O=C(NC(=S)Nc1ccccc1N1CCCCC1)c1ccc(F)cc1Cl	37	?	50*	-12	43
Cc1ccc(S(=O)(=O)N2CCCN(C(C)c3nc4ccccc4c(=O)[nH]3)CC2)cc1 (centres undefined)	·	9	·	·	16
CC1=CC(C)(C)N(C(=O)c2ccccc2)c2ccc(C)cc21	18	·	63*	16	-6
C1CN(CCN2CCOCC2)CCN1	1	-14	1	2	16
CCc1cccc(C)c1NC(=S)NCC(c1cccnc1)N1CCOCC1 (centres undefined)	2	-3	3	0	-11
O=[N+]([O-])c1cccc(COc2ncnc3cc([N+](=O)[O-])ccc23)c1	64*	23	-14	-1	15
O=C(COC(=O)C12CC3CC(CC(Br)(C3)C1)C2)N1CCOCC1	-12	-2	-3	12	-22
CN1CCc2nc(SCc3ccc(Cl)cc3)c(C#N)c(-c3cccs3)c2C1	58*	-4	10	-4	-4
COc1ccccc1Oc1ccc2c(c1)C(=O)N(c1ccc(Br)c3cccnc13)C2=O	-8	29	25	3	-21
SMILES	T cruzi repl	CSC inhib	SKKanGAS inh	aSyn 5UTR inh	Mdm2 MdmX PPI
O=C(O)c1cccc(N/N=C/C2=C(Cl)c3cc(Cl)ccc3SC2)c1	-6	·	106*	-103	·
CS(=O)(=O)NCCSCc1c(F)cccc1Cl	-4	·	4	-7	-2
Clc1ccc(Cl)c(OCCCCN2CCNCC2)c1	60*	96*	5	0	-21
COc1ccccc1N1CCN(C/C=C/c2ccc(N(C)C)cc2)CC1	55*	5	1	8	3
Cc1cc(C)c2nc(NNC(=O)c3cc(=O)c4ccccc4o3)sc2c1	-12	79*	85*	-12	5
NC(=S)N=Nc1c(O)n(Cc2ccc(Br)cc2)c2ccccc12	26	58	61*	64*	48
COc1ccc(CNC(=O)Cc2cccs2)cc1	-12	-5	-3	-70	3
O=C(O)c1ccc(N=N/C(=N\Nc2ccc(C(=O)O)cc2)c2ccccc2)cc1	-3	15	22	-15	5
Cc1ccccc1N1CCN(C2CCCN(C(=O)c3ccsc3)C2)CC1 (centres undefined)	6	-2	2	0	4
COc1ccc2cc3cc(C(=O)NCCCN4CCOCC4)oc3nc2c1	58*	13	14	-18	-5
Cc1ccc(C(=O)CC(=O)COc2ccc(Cl)cc2C)cc1	13	10	101*	12	4
CCN1CCN(c2ccc(S(=O)(=O)N3CCOCC3)cc2NC(=O)c2ccc(Cl)s2)CC1	69*	-13	-6	4	27
COC(=O)c1nc(NC(=S)NC(=O)c2cccs2)sc1C	-15	-9	60*	-80	-16
Cc1nn(-c2cccc(Cl)c2)c(Cl)c1/C=N/NC(=O)c1cccnc1	-1	-8	-4	-18	14
Cc1cccc(N2CCN(C(=O)c3ccc(-n4cncn4)c([N+](=O)[O-])c3)CC2)c1C	-5	-7	3	20	18
Cc1ccc(C)c(NC(=O)CN(C)C(=O)CSC(C)C(=O)Nc2cc(C)on2)c1 (centres undefined)	-3	7	1	-18	37
Nc1nc2ccccc2[nH]1	5	-6	-2	8	8
CC(C)Cn1c(=O)c(C(=O)Nc2cnccn2)c(O)c2ccccc21	-3	9	3	-3	31
COC(=O)c1cc2nc(-c3ccccc3)cc(C)n2n1	-8	-7	-6	10	0
Cc1ccc(OCCSc2nc(NC(C)C)nc(NC(C)C)n2)cc1	34	90*	72*	25	4
O=C(CSc1nnc(-c2ccc(Br)cc2)n1CCc1ccccc1)NC1CCS(=O)(=O)C1 (centres undefined)	-2	-1	-3	6	14
Cc1ccc(CN(CC(O)COc2cccc3[nH]cc(C)c23)C(C)(C)C)cc1 (centres undefined)	32	76*	-2	-9	-22
O=[N+]([O-])c1cccc2ccc(/C=C/c3ccc(C(F)(F)F)cc3)nc12	38	78*	-13	-94	15
CCCCC(=O)NC(c1ccc(OC)c(OC)c1)c1c(O)ccc2ccccc12 (centres undefined)	26	-15	0	-39	-7

High-throughput results deposited in PubChem BioAssay by several laboratories.
